Source: ChEMBL document CHEMBL1221302, “Discovery of imidazo[1,2-b]pyridazine derivatives as IKKbeta inhibitors. Part 1: Hit-to-lead study and structure-activity relationship” (Bioorg Med Chem Lett, 2010)

What was measured:
[1] = tested on: THP-1; test: Antiinflammatory activity in human THP1 cells assessed as inhibition of LPS-induced TNFalpha production after 4 hrs by ELISA; type: functional, cell-based; settings: THP-1, 4 h
How it was run: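 THP-1 cells primed 3–4 days with 100 nM calcitriol in RPMI-1640 containing 10% FBS, then cultured overnight without calcitriol. Resuspended in RPMI-1640 with 25 mM HEPES at 1.5×10^5 cells/mL. Compound and E. coli O111:B4 LPS added together, 4 h at 37 °C in 5% CO2. TNFα measured in the centrifuged supernatant by ELISA.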

[2] = target: T1, Inhibitor of nuclear factor kappa-B kinase subunit beta (Homo sapiens, UniProt O14920); test: Inhibition of purified His-tagged IKK-beta after 15 mins
T1 sequence (O14920 whole entry): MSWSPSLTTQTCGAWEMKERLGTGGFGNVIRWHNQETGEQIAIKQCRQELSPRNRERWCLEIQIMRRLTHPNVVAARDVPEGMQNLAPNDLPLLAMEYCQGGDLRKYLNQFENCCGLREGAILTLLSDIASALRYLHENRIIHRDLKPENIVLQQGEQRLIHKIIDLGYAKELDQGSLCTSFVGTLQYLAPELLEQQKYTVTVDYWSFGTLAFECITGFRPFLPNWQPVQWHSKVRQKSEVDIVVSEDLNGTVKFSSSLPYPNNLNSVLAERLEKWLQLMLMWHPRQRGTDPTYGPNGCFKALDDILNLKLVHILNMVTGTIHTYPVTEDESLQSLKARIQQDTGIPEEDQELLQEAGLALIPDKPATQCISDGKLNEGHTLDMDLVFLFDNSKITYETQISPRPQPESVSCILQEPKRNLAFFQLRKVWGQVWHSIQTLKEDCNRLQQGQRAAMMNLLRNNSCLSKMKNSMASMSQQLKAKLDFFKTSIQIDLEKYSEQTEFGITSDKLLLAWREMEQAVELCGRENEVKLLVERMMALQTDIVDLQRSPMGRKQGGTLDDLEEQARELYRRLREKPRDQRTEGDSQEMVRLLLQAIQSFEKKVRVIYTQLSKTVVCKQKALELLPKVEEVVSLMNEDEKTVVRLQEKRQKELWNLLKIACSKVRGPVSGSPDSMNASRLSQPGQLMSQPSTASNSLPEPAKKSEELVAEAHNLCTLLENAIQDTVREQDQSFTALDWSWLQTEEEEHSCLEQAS

[3] = target: Cyclin-dependent kinase 2 (Homo sapiens, UniProt P24941); test: Inhibition of recombinant CDK2 after 15 mins
[4] = target: T2, Inhibitor of nuclear factor kappa-B kinase subunit alpha (Homo sapiens, UniProt O15111); test: Inhibition of recombinant IKKalpha after 15 mins
T2 sequence (O15111 whole entry): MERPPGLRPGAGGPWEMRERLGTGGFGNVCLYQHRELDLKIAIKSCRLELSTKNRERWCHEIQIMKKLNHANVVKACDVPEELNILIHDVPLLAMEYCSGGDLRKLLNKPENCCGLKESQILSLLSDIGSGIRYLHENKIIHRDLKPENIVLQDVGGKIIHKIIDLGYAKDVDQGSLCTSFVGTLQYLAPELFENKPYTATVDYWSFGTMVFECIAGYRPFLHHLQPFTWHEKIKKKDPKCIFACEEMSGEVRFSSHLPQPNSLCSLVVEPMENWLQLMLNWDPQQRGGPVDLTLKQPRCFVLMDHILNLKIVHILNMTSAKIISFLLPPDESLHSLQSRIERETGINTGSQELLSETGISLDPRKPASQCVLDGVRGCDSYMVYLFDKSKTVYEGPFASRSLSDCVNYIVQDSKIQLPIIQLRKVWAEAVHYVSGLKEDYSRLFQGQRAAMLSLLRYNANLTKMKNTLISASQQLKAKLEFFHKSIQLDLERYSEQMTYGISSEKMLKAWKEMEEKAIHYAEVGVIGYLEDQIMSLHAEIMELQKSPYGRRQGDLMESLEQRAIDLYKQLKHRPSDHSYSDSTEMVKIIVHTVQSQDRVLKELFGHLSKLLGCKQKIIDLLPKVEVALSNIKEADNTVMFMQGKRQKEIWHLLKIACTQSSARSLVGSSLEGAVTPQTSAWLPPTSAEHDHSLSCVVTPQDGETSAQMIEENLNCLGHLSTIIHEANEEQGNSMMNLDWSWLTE

[5] = target: Glycogen synthase kinase-3 beta (Homo sapiens, UniProt P49841); test: Inhibition of recombinant GSK3-beta after 15 mins
How it was run: (§1)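 Each recombinant kinase was assayed with ATP at its own Km.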

[6] = Apparent permeability of the compound at pH 7.4 by PAMPA method; type: ADME
[7] = target: Mitogen-activated protein kinase 14 (Homo sapiens, UniProt Q16539); test: Inhibition of recombinant p38alpha after 15 mins; how it was run: as §1
[8] = target: Mitogen-activated protein kinase 10 (Homo sapiens, UniProt P53779); test: Inhibition of recombinant JNK3 after 15 mins; how it was run: as §1
Chain of Mitogen-activated protein kinase 10 (P53779 whole entry): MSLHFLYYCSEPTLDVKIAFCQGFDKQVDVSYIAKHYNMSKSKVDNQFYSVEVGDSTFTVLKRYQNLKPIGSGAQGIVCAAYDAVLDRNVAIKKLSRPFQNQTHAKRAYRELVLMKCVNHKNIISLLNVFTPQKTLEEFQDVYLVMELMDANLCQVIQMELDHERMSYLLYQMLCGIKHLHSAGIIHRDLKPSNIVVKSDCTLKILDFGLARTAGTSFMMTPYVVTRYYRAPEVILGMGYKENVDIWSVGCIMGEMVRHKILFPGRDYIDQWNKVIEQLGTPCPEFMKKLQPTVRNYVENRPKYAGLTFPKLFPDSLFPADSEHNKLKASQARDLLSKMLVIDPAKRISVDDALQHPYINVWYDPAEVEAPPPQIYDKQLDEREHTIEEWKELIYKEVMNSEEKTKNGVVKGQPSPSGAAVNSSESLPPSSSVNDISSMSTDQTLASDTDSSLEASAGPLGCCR

Chain of Glycogen synthase kinase-3 beta (P49841 whole entry): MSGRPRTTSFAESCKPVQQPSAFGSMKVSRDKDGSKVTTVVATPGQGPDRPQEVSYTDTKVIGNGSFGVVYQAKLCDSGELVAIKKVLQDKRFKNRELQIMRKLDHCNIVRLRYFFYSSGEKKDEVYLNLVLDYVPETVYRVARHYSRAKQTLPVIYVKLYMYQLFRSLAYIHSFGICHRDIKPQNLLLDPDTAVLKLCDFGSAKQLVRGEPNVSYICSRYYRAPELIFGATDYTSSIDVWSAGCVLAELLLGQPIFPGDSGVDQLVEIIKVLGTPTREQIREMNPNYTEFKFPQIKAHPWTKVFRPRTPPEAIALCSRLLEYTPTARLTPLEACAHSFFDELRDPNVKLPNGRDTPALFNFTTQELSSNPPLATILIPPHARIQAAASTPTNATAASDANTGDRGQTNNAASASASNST
Chain of Mitogen-activated protein kinase 14 (Q16539 whole entry): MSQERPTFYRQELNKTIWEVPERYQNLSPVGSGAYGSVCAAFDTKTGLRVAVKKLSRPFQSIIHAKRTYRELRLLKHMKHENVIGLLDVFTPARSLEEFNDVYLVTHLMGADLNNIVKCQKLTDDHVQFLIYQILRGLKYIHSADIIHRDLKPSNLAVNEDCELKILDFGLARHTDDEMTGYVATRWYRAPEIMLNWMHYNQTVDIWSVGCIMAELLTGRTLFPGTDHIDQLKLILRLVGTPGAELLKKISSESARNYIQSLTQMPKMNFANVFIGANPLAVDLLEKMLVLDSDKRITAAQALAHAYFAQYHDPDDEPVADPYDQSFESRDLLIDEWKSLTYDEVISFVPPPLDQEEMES

SMILES	IC50 [1]	IC50 [2]	further results
CN(C)CCCNC(=O)c1ccc(-c2cnc3ccc(NCc4ccc(Cl)c(Cl)c4)nn23)cc1	> 30 µM		
O=C(NC[C@@H]1CCCN1)c1ccc(-c2cnc3ccc(N[C@H]4CC[C@H](O)CC4)nn23)cc1	> 30 µM		
O=C(NCCNc1ccccc1)c1ccc(-c2cnc3ccc(NCc4ccc(Cl)c(Cl)c4)nn23)cc1	> 30 µM		
CC(=O)NCCNc1ccc2ncc(-c3ccc(C(=O)NC[C@@H]4CCCN4)cc3)n2n1	> 30 µM		
O=C(NCC1CCNCC1)c1ccc(-c2cnc3ccc(NCc4ccc(Cl)c(Cl)c4)nn23)cc1	> 30 µM		
O=C(NC[C@@H]1CCCN1)c1ccc(-c2cnc3ccc(N4CCC(O)CC4)nn23)cc1		> 30 µM	
O=C(NCCN1CCCC1)c1ccc(-c2cnc3ccc(NCc4ccc(Cl)c(Cl)c4)nn23)cc1	> 30 µM	0.59 µM	IC50 [3]: > 100 µM; IC50 [4]: 4.6 µM; IC50 [5]: > 100 µM; IC50 [7]: > 100 µM; IC50 [8]: 90 µM
O=C(NC[C@@H]1CCCN1)c1ccc(-c2cnc3ccc(N4CCOCC4)nn23)cc1		> 30 µM	
O=C(NCCN1CCOCC1)c1ccc(-c2cnc3ccc(NCc4ccc(Cl)c(Cl)c4)nn23)cc1		> 30 µM	
NC1CN(C(=O)c2ccc(-c3cnc4ccc(NCc5ccc(Cl)c(Cl)c5)nn34)cc2)C1	> 30 µM		
CN(C)CCNC(=O)c1ccc(-c2cnc3ccc(NCc4ccc(Cl)c(Cl)c4)nn23)cc1	> 30 µM		IC50 [3]: > 100 µM; IC50 [5]: > 100 µM
O=C(NCCN1CCCCC1)c1ccc(-c2cnc3ccc(NCc4ccc(Cl)c(Cl)c4)nn23)cc1	> 30 µM		
O=C(NC[C@@H]1CCCN1)c1ccc(-c2cnc3ccc(NCCCO)nn23)cc1	> 30 µM		
O=C(NC[C@@H]1CCCN1)c1ccc(-c2cnc3ccc(NCCc4cnc[nH]4)nn23)cc1	> 30 µM	3 µM	
O=C(NC[C@@H]1CCCN1)c1ccc(-c2cnc3ccc(NCCCn4ccnc4)nn23)cc1	> 30 µM	0.38 µM	
O=C(c1ccc(-c2cnc3ccc(NCc4ccc(Cl)c(Cl)c4)nn23)cc1)N1CCC(N2CCCC2)CC1	> 30 µM	1.4 µM	
CNc1ccc2ncc(-c3ccc(C(=O)NC[C@@H]4CCCN4)cc3)n2n1	29 µM		
O=C(NC[C@@H]1CCCN1)c1ccc(-c2cnc3ccc(NCCO)nn23)cc1	> 30 µM		
O=C(NCc1ccccn1)c1ccc(-c2cnc3ccc(NCc4ccc(Cl)c(Cl)c4)nn23)cc1	> 30 µM		
O=C(c1ccc(-c2cnc3ccc(NCC4CC4)nn23)cc1)N1CCC[C@H]1CN1CCCC1		5.1 µM	

More lines, main results first:

IC50 [1]	IC50 [2]	SMILES	further results
27 µM	27 µM	CCNC(=O)c1ccc(-c2cnc3ccc(NCc4ccc(Cl)c(Cl)c4)nn23)cc1	
1.6 µM	0.1 µM	O=C(NC[C@H]1CCCN1)c1ccc(-c2cnc3ccc(NCC4CC4)nn23)cc1	
6.5 µM		CC(C)(N)CNC(=O)c1ccc(-c2cnc3ccc(NCc4ccc(Cl)c(Cl)c4)nn23)cc1	
4 µM	0.32 µM	O=C(NC[C@@H]1CCCN1)c1ccc(-c2cnc3ccc(NCc4ccc(Cl)c(Cl)c4)nn23)cc1	IC50 [3]: 95 µM; IC50 [4]: 2.2 µM; IC50 [5]: > 100 µM; Papp [6]: < 2 ×10⁻⁶ cm/s; IC50 [7]: > 100 µM; IC50 [8]: > 100 µM
0.69 µM	0.055 µM	O=C(NC[C@@H]1CCCN1)c1ccc(-c2cnc3ccc(NCC4CC4)nn23)cc1	IC50 [3]: > 100 µM; IC50 [4]: 40 µM; IC50 [5]: > 100 µM; Papp [6]: < 2 ×10⁻⁶ cm/s; IC50 [7]: > 100 µM; IC50 [8]: > 100 µM
4.7 µM		NCCCNC(=O)c1ccc(-c2cnc3ccc(NCc4ccc(Cl)c(Cl)c4)nn23)cc1	
2.1 µM		CC(CN(C)C)NC(=O)c1ccc(-c2cnc3ccc(NCC4CC4)nn23)cc1 (stereo not drawn)	
2.4 µM		NCCNC(=O)c1ccc(-c2cnc3ccc(NCc4ccc(Cl)c(Cl)c4)nn23)cc1	
1.2 µM		CCN(CC)CCNC(=O)c1ccc(-c2cnc3ccc(NCC4CC4)nn23)cc1	
15 µM		CN(C)CCN(C)C(=O)c1ccc(-c2cnc3ccc(NCc4ccc(Cl)c(Cl)c4)nn23)cc1	
3.2 µM		O=C(NC[C@@H]1CCCN1)c1ccc(-c2cnc3ccc(NC4CC4)nn23)cc1	
0.69 µM	0.2 µM	CN(C)CCNC(=O)c1ccc(-c2cnc3ccc(NCC4CC4)nn23)cc1	IC50 [3]: > 100 µM; IC50 [4]: > 100 µM; IC50 [5]: > 100 µM; Papp [6]: > 50 ×10⁻⁶ cm/s; IC50 [7]: > 100 µM; IC50 [8]: > 100 µM
20 µM		CN(C)c1ccc2ncc(-c3ccc(C(=O)NC[C@@H]4CCCN4)cc3)n2n1	
1.5 µM		O=C(NC[C@@H]1CCCCN1)c1ccc(-c2cnc3ccc(NCC4CC4)nn23)cc1	
17 µM	10 µM	O=C(NC[C@@H]1CCNC1)c1ccc(-c2cnc3ccc(NCc4ccc(Cl)c(Cl)c4)nn23)cc1	
2.7 µM	0.19 µM	O=C(NC[C@@H]1CCCN1)c1ccc(-c2cnc3ccc(NCc4cccc(Cl)c4)nn23)cc1	IC50 [3]: > 100 µM; IC50 [4]: > 4 µM; IC50 [5]: > 100 µM; Papp [6]: < 2 ×10⁻⁶ cm/s; IC50 [7]: > 100 µM; IC50 [8]: 78 µM
2.4 µM		CN(C)CCN(C)C(=O)c1ccc(-c2cnc3ccc(NCC4CC4)nn23)cc1	
4.4 µM		O=C(NC1CCNCC1)c1ccc(-c2cnc3ccc(NCc4ccc(Cl)c(Cl)c4)nn23)cc1	
1.5 µM	0.31 µM	CC(N)CNC(=O)c1ccc(-c2cnc3ccc(NCC4CC4)nn23)cc1 (stereo not drawn)	
3.7 µM		O=C(NC[C@@H]1CCCN1)c1ccc(-c2cnc3ccc(NCc4ccccc4)nn23)cc1	
1.7 µM		NC(=O)c1ccc(-c2cnc3ccc(NCc4ccc(Cl)c(Cl)c4)nn23)cc1	
0.49 µM		CCN1CCC[C@H]1CNC(=O)c1ccc(-c2cnc3ccc(NCC4CC4)nn23)cc1	
1.3 µM	0.11 µM	CN1CCC[C@H]1CNC(=O)c1ccc(-c2cnc3ccc(NCC4CC4)nn23)cc1	
2.1 µM	0.16 µM	O=C(c1ccc(-c2cnc3ccc(NCC4CC4)nn23)cc1)N1CCC[C@@H]1CN1CCCC1	
6.5 µM		O=C(NC1CCNC1)c1ccc(-c2cnc3ccc(NCc4ccc(Cl)c(Cl)c4)nn23)cc1 (stereo not drawn)	
12 µM		CN1CCN(C(=O)c2ccc(-c3cnc4ccc(NCc5ccc(Cl)c(Cl)c5)nn34)cc2)CC1	
1.7 µM	0.27 µM	CC(C)Nc1ccc2ncc(-c3ccc(C(=O)NC[C@@H]4CCCN4)cc3)n2n1	
